EBV gp42 block: inhibitors of Epstein-Barr virus glycoprotein 42 | Q1HVG2 | Fluorescence polarization binding assay, mP read-out | inhibition, % (tested at 21.74 µM) | 0.42% of 220,000 active | AID 1085; in the data active = inhibition above about 50%
Target sequence (Q1HVG2 whole entry, looked up): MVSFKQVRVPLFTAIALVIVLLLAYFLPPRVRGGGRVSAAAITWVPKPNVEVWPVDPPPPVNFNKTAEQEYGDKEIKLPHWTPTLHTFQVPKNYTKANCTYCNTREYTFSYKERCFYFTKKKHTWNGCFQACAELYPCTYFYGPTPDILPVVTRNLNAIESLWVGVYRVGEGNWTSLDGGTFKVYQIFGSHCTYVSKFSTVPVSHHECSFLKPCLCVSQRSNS
Keap1 Nrf2 FP: inhibitors of human Keap1-Nrf2 protein-protein interaction | inhibition, % at 9.4 µM | AID 504523 | 0.15% of 340,000 active | Q14145 | Keap1 Kelch-Nrf2 peptide fluorescence polarization, 1536-well; in the data active = inhibition above about 12%; inconclusive = no clear call, values can overlap the other calls; inactive = below about 7.3%;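 also: human Keap1 Kelch domain with fluorescein labeled Nrf2 9mer peptide probe; higher means more block of Keap1 binding to Nrf2 peptide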
GRK2 aptamer HTS: inhibitors of human GRK2 displacing RNA aptamer | inhibition of aptamer binding, % at 10 µM | P25098 | bead flow cytometry, FAM-aptamer displacement from GRK2 | AID 488847 | 0.59% of 330,000 active;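 active = inhibition of aptamer binding above 40%, roughly 3 SD of noise, on plates passing a quality check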;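 also: median bead fluorescence of bound FAM aptamer so fluorescent compounds give negative values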
LANA DNA inh: inhibitors of KSHV LANA C-terminal domain DNA binding; MBP-C-LANA/FAM-LBS DNA binding, fluorescence polarization; AID 504423; inhibition, % at 9 µM; 0.078% of 340,000 active;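 active = highest replicate inhibition at or above 60% at 9 µM, even if other replicates fall short; inactive = all replicates below 60% inhibition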
MEX-5 binding: C. elegans MEX-5 TCR-2 RNA binding activity; AID 1832; MEX-5/FITC-TCR2 RNA binding, fluorescence polarization; stronger effect = lower value; activity score (negative = inhibition of binding), % at 10 µM; Q9XUB2; 0.38% of 300,000 active;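 active = inhibition past about -25% in most replicates, and total fluorescence under double the plate's negative control median, limit read from the data; inconclusive = replicates evenly split on the limit, or fluorescence at least double controls; inactive = too little inhibition in most replicates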
Target sequence (Q9XUB2 whole entry, looked up): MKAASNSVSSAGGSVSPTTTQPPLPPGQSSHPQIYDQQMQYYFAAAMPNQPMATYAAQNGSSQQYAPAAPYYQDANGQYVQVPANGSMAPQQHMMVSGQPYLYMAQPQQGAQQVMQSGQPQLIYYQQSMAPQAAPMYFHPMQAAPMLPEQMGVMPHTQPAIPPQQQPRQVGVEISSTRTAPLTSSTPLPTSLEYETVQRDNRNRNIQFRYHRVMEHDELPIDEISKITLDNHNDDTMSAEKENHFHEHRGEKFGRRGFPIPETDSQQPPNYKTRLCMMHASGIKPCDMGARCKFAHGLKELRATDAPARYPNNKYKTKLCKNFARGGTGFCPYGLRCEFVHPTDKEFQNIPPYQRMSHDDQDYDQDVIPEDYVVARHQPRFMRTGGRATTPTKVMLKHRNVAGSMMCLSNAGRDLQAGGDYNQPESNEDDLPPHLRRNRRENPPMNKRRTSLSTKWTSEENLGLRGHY
T cell modulator: T cell immune modulation candidate. AID 2052. 2C CD8+ T cell-vesicle binding, flow cytometry; stronger effect = lower value. 0.068% of 330,000 active. response (vesicle binding), % at 7 µM;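 active = response, share of CD8 T cells binding vesicles, and their 90th percentile fluorescence all below set limits, cut at about 80% in these data, passing the limit was not always enough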;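 also: values below 100% mean blocked vesicle binding to the CD8+ T cells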
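Assay system: 2C TCR transgenic mouse naive CD8+ T cells, MACS-purified | Read-out: CD8+ gate FL2 mean fluorescence as % of same-row positive control | Signal: High-throughput flow cytometry with anti-B7-1 and anti-CD8 staining | Timing: Binding step 1.5 h, 37 °C, antibody labelling 20 min, ice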
Keap1 Kelch bind: Keap1 (human) Kelch domain binding. shares compounds with Keap1 Nrf2 FP. Keap1 Kelch thermal shift, delta Tm; stronger effect = higher value. max delta Tm, degrees C. 8% of 400 active. AID 651823; in the data active = max delta Tm above about 0.48 degrees C
Dye-only ctr: dye artifact in Keap1 thermal shift counter-screen. shares compounds with Keap1 Nrf2 FP. Sypro Orange dye-only thermal melt, no protein, delta Tm; top dose 26 µM. delta Tm, degrees C (no concentration beside the values). 140 tested, under 10 active. AID 651858;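 active = at highest dose tested, delta Tm positive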
Each line names hits and unclear results; the compound was inactive in the other large screens (follow-up assays come after a bar, where shown). Most compounds without a hit are left out; they make up all but 1.3% or so of the library.

Cc1c(NC(=O)C2CC=CCC2C(=O)O)c(=O)n(-c2ccccc2)n1C (stereo unspecified)	none
O=C(N/N=C/c1ccc(OC(=O)c2ccccc2Cl)cc1)c1ccccn1	none (no result: EBV gp42 block)
CCCCn1c(N)c(N(CC(C)C)C(=O)c2cc(=O)[nH]c3ccccc23)c(=O)[nH]c1=O	none (no result: EBV gp42 block)
O=C(Cn1cnc2c(oc3nc4c(cc32)CCCC4)c1=O)Nc1cccc(Cl)c1	none (no result: EBV gp42 block)
Cc1oc2cc(O)ccc2c(=O)c1-c1nncn1-c1ccccc1	EBV gp42 block 108, Keap1 Nrf2 FP 25, MEX-5 binding inconclusive | Keap1 Kelch bind inactive | Dye-only ctr inactive
COc1cc(CO)ccc1Oc1nc2ccccc2n2cnnc12	Keap1 Nrf2 FP 31 | Keap1 Kelch bind inactive
CN1CC=C2C(C#N)=C(N)C(C#N)(C#N)[C@H](c3ccoc3)[C@H]2C1	EBV gp42 block 62, Keap1 Nrf2 FP 27, MEX-5 binding -66 | Keap1 Kelch bind inactive
O=C(N/N=C/C=C\c1ccccc1[N+](=O)[O-])c1cccs1	none
CCOCCCn1c(=NC(=O)c2cccs2)c(C#N)cc2c(=O)n3ccccc3nc21	Keap1 Nrf2 FP 23, MEX-5 binding inconclusive | Keap1 Kelch bind inactive
NC(=O)CC(NC(=O)Cc1cccc2ccccc12)c1ccc(NCc2ccccc2)c([N+](=O)[O-])c1 (stereo unspecified)	Keap1 Nrf2 FP 22 | Keap1 Kelch bind inactive
Cc1cc(C)c2c(SC(C)C)nc(N)nc2n1	Keap1 Nrf2 FP 23 | Keap1 Kelch bind inactive
CNC(=O)C1CC(=O)N(c2ccc(OCC(=O)Nc3ccc(F)cc3)cc2)C1 (stereo unspecified)	Keap1 Nrf2 FP 30 (no result: EBV gp42 block, GRK2 aptamer HTS, MEX-5 binding, T cell modulator) | Keap1 Kelch bind inactive | Dye-only ctr inactive
Cc1cccc(/C=N/NC(=O)c2ccccc2OCc2cccc(Br)c2)n1	none (no result: EBV gp42 block)
CCN(CC)S(=O)(=O)c1ccc(Cl)c(NC(=S)NC(=O)C2CCCC2)c1	none (no result: EBV gp42 block, MEX-5 binding)
Nc1ccc2c3c(cccc13)C(=O)N(c1ccccc1)C2=O	EBV gp42 block 162, Keap1 Nrf2 FP 31, MEX-5 binding inconclusive (no result: GRK2 aptamer HTS, T cell modulator) | Keap1 Kelch bind inactive
O=C1c2ccccc2-c2onc3ccc(NCc4ccco4)c1c23	EBV gp42 block 130, Keap1 Nrf2 FP 19, MEX-5 binding -77 | Keap1 Kelch bind inactive
O=C(CCNS(=O)(=O)c1cccc2nsnc12)N1CCc2ccccc21	none
CS/C(=C\[N+](=O)[O-])Nc1ccccc1	none
c1ccc2[nH]c3cc4ncnc4cc3nc2c1	EBV gp42 block active, Keap1 Nrf2 FP 35, LANA DNA inh 75, MEX-5 binding -81 | Keap1 Kelch bind inactive
CN1c2ccccc2C2(C)CCCC3=Cc4cccc([N+](=O)[O-])c4OC312 (stereo unspecified)	none
Cc1cccc(N2C(=O)c3cccc4c(N(C)CCO)ccc(c34)C2=O)c1	EBV gp42 block 157, Keap1 Nrf2 FP 12, LANA DNA inh 68, MEX-5 binding inconclusive | Keap1 Kelch bind inactive
COc1cccc(NC(=O)CN(C)CC(=O)NCc2ccco2)c1	Keap1 Nrf2 FP 24, LANA DNA inh 81 (no result: EBV gp42 block, MEX-5 binding) | Keap1 Kelch bind inactive | Dye-only ctr inactive
O=C(O)c1cccc(-c2nnn(Cc3ccccc3Cl)n2)c1	none
CCNc1ccc2noc3c2c1C(=O)c1ccccc1-3	EBV gp42 block 56, Keap1 Nrf2 FP 21, LANA DNA inh 65, MEX-5 binding inconclusive | Keap1 Kelch bind 0.83
CCOc1cccc(C2C(C(=O)c3ccc(C)o3)=C(O)C(=O)N2c2nccs2)c1 (stereo unspecified)	EBV gp42 block 172, Keap1 Nrf2 FP 24, MEX-5 binding -71 | Keap1 Kelch bind inactive
COc1cc2c3nnc(-c4ccc(F)cc4)c-3cn(Cc3ccccc3F)c2cc1OC	Keap1 Nrf2 FP 17 (no result: GRK2 aptamer HTS, MEX-5 binding, T cell modulator) | Keap1 Kelch bind inactive
CCC(=O)Nc1cccc2c1C(=O)N(C)C2=O	none
COc1cc2ccccc2cc1C(=O)N1CCCC1	none (no result: EBV gp42 block)
COc1cc(/C=C/CN2CCN(CCC(C)C)C(CCO)C2)ccc1O (stereo unspecified)	Keap1 Nrf2 FP 18 | Keap1 Kelch bind inactive
CCOC(=O)N1CCN(S(=O)(=O)N2CCCC(C(=O)NCc3ccc(F)cc3)C2)CC1 (stereo unspecified)	none (no result: EBV gp42 block)
Fc1ccc(C2=CC(c3ccc(Br)o3)n3ncnc3N2)cc1 (stereo unspecified)	EBV gp42 block 62, Keap1 Nrf2 FP 36, LANA DNA inh 64 (no result: MEX-5 binding) | Keap1 Kelch bind inactive
COc1ccccc1NC(=O)c1c([N+](=O)[O-])cnn1C	none (no result: EBV gp42 block)
O=S(=O)([O-])CCC[n+]1c(SCCCS(=O)(=O)O)sc2ccc(Cl)cc21	Keap1 Nrf2 FP 21 | Keap1 Kelch bind inactive | Dye-only ctr inactive
C[C@]12C=CC(=O)C=C1CC[C@@H]1C2C(O)C[C@@]2(C)C1CC[C@]2(O)C(=O)COC(=O)CCC(=O)NC(CC(=O)O)C(=O)O (stereo partly specified)	none (no result: EBV gp42 block)
COc1ccc(C2OC34CCCCC3C(C#N)(C#N)C2(C#N)C(=N)O4)cc1 (stereo unspecified)	Keap1 Nrf2 FP 22, MEX-5 binding -84 | Keap1 Kelch bind inactive | Dye-only ctr inactive
CCn1cnc2cc(NCc3ccc(OC)cc3)ccc21	none
C=CCOn1c(=O)c(-c2cccs2)[n+]([O-])c2ccccc21	none
CCCCC(CC)C(=O)Oc1ccc(O)c(C(C)(C)C)c1 (stereo unspecified)	Keap1 Nrf2 FP 15 | Keap1 Kelch bind inactive
Cc1ccc(-c2nnc(SCC(=O)NC3CC3)o2)cc1	none (no result: EBV gp42 block)
COc1ccc(C(=O)NCCc2c[nH]c3ccccc23)cc1[N+](=O)[O-]	none (no result: EBV gp42 block)
O=C(Cn1cc2c(n1)CCCC2)NCc1cccs1	none
C=CCn1c(=O)/c(=C\c2ccsc2)s/c1=C(/C#N)C(=O)NCCN1CCOCC1	Keap1 Nrf2 FP 16, MEX-5 binding -46 | Keap1 Kelch bind inactive | Dye-only ctr inactive
NC(=O)c1cc2ccc(O)cc2oc1=NCc1ccccc1	EBV gp42 block 108, Keap1 Nrf2 FP 16, MEX-5 binding inconclusive | Keap1 Kelch bind inactive | Dye-only ctr inactive
C/C(=N/Nc1ccccc1C(=O)O)c1cccs1	Keap1 Nrf2 FP 74 (no result: EBV gp42 block, LANA DNA inh) | Keap1 Kelch bind inactive | Dye-only ctr inactive
CCCCC1OC2(C)OC(=N)C1(C#N)C(C#N)(C#N)C2c1ccccc1 (stereo unspecified)	Keap1 Nrf2 FP 30 (no result: MEX-5 binding) | Keap1 Kelch bind inactive
CC1(C)CC(=O)C2=C(C1)OC(N)=C(C#N)C2c1ccccc1[N+](=O)[O-] (stereo unspecified)	Keap1 Nrf2 FP 25, MEX-5 binding -80 | Keap1 Kelch bind inactive
COc1ccc(Br)cc1/C=C/C(=O)OCC(=O)NCCc1ccc(S(N)(=O)=O)cc1	none (no result: EBV gp42 block, MEX-5 binding)
O=C(O)c1ccccc1NS(=O)(=O)c1cccc(C(F)(F)F)c1	none
COc1ccc(N2CCN(C(=O)COc3cccc4ccccc34)CC2)cc1	none (no result: EBV gp42 block)
O=C1c2ccccc2C(=O)c2c1ccc(O)c2O	Keap1 Nrf2 FP 13 (no result: EBV gp42 block, GRK2 aptamer HTS, MEX-5 binding, T cell modulator) | Keap1 Kelch bind inactive
CNS(=O)(=O)c1ccc2c3c(cccc13)C(=O)N2C	Keap1 Nrf2 FP 32 (no result: EBV gp42 block) | Keap1 Kelch bind inactive
CCNC(=S)N1CCCC(C(N)=O)C1 (stereo unspecified)	none
COc1ccc([N+](=O)[O-])cc1NC(=O)CS(=O)(=O)c1ccc(C)cc1	none

Screening data from PubChem BioAssay.
